# Results: ChEMBL document CHEMBL1144930, “A short synthesis and biological evaluation of potent and nontoxic antimalarial bridged bicyclic beta-sulfonyl-endoperoxides” (J Med Chem, 2003)
# Several values for one entry are separate records, joined by “and”; a condition that tells them apart may be missing. Equal entries are not always repeated. Activity calls are given as the source filed them. No cut-off for these calls is given here.
# What was measured:
# [1] = In vitro antimalarial activity against chloroquine-sensitive NF54 strain of Plasmodium falciparum; format: functional
# In short: (§1)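 Run in quadruplicate with fitted concentration-response curves (R2 ≥0.985). Artemisinin was run as a concurrent control.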
# Mus musculus [2] = assay: In vivo antimalarial activity in mice (Mus musculus) against chloroquine-sensitive Plasmodium berghei N after oral administration; format: functional
# Mus musculus [3] = assay: In vivo antimalarial activity in mice (Mus musculus) against chloroquine-sensitive Plasmodium berghei N after subcutaneous administration; format: functional
# Mus musculus [4] = assay: In vivo antimalarial activity in mice (Mus musculus) against chloroquine-resistant Plasmodium yoelii species. NS after subcutaneous administration; format: functional
# Mus musculus [5] = species: Mus musculus; assay: Dose at which all the mice (from 4 groups) demonstarted 100% survival and normal expected body weight gain after injecting with compound for 14 days; format: functional
# In short: (§2)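 Male CD-1/ICR mice in groups of at least 4, given a single intramuscular injection into rear-limb muscle (at most 0.05 mL per site). Test articles were dissolved or suspended at 5% in sesame oil; a vehicle group was included. Doses ranged from 85 to about 400 mg/kg. Survival and body weight gain were followed for 14 days.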
# Mus musculus [6] = assay: Number of mice survived in a group of 18 mice after injecting single intraperitoneal dose of 500 mg/kg (single dose of 250 mg/kg did not cause mice mortality); format: functional
# In short: (§3)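 Male CD-1 mice in groups of 18 received a single intraperitoneal dose (250, 500 or 1000 mg/kg) of the reference. Survival was scored. Clinical signs such as ruffled fur, hypoactivity and hunched posture were also recorded.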
# Mus musculus [7] = assay: Number of mice survived in a group of 18 mice after injecting single intraperitoneal dose of 1000 mg/kg (single dose of 250 mg/kg did not cause mice mortality); format: functional; in short: as §3
# Mus musculus [8] = species: Mus musculus; assay: Dose at which two mice demonstarted 100% survival and normal expected body weight gain after injecting with compound for 14 days; format: functional; in short: as §2
# [9] = In vitro antimalarial activity against chloroquine-sensitive NF54 strain of Plasmodium falciparum (Experiment 1); format: functional; in short: as §1
# [10] = In vitro antimalarial activity against chloroquine-sensitive NF54 strain of Plasmodium falciparum (Experiment 2); format: functional; in short: as §1
# Mus musculus [11] = assay: In vivo antimalarial activity in mice (Mus musculus) against chloroquine-resistant Plasmodium yoelii species. NS after subcutaneous administration; NA means Inactive at 30 mg/kg/day; format: functional, organism-based
smiles,measurement,setting,value
CC1CCC2CC1OO[C@@]2(C)CS(=O)(=O)c1ccccc1 (stereo not given in full),IC50,[1],17 nM
CC1=CCC2CC1OO[C@@]2(C)CS(=O)(=O)c1ccccc1 (stereo not given in full),IC50,[1],360 nM
COC(=O)CS(=O)(=O)C[C@]1(C)OOC2CC1CCC2(C)O (stereo not given in full),IC50,[1],> 2500 nM
C[C@@H]1C(=O)C[C@H]2C[C@@H]1OO[C@@]2(C)/C=C\c1ccc(C(F)(F)F)cc1C(F)(F)F [ARTEFLENE],ED50,Mus musculus [2],10.4 mg kg-1 5day-1
same,ED90,Mus musculus [2],18 mg kg-1 5day-1
same,ED50,Mus musculus [3],2.7 mg kg-1 5day-1
same,ED90,Mus musculus [3],3.9 mg kg-1 5day-1
same,IC50,[1],71 nM
CC1(OC(=O)C(=O)N(Cc2ccccc2)Cc2ccccc2)CCC2CC1OO[C@]2(C)CS(=O)(=O)c1ccccc1 (stereo not given in full),IC50,[1],81 nM
CC1(OC(=O)C(=O)N(Cc2ccccc2)Cc2ccccc2)CCC2CC1OO[C@@]2(C)CS(=O)(=O)c1ccccc1 (stereo not given in full),IC50,[1],21 nM
CC1(O)CCC2CC1OO[C@@]2(C)CS(=O)(=O)c1ccc(F)cc1 (stereo not given in full),IC50,[1],49 nM
CC1(O)C2CC(CC1OC(=O)c1ccccc1)[C@@](C)(CS(=O)(=O)c1ccccc1)OO2 (stereo not given in full),IC50,[1],170 nM
CC1(O)CCC2CC1OO[C@@]2(C)C[S+]([O-])c1ccccc1 (stereo not given in full),IC50,[1],150 nM
CC1(O)C2CC(CC1OC(=O)c1ccccc1)[C@](C)(CS(=O)(=O)c1ccccc1)OO2 (stereo not given in full),IC50,[1],> 2500 nM
CC(=O)OC1(C)CCC2CC1OO[C@]2(C)CS(=O)(=O)c1ccccc1 (stereo in doubt; 45c),IC50,[1],270 nM
CC1(O)C2CC(C[C@H]1OC(=O)c1ccccc1)[C@](C)(CS(=O)(=O)c1ccccc1)OO2 (stereo not given in full),IC50,[1],2500 nM
CC1=CCC2CC1OO[C@@]2(C)CSc1ccccc1 (stereo not given in full),IC50,[1],940 nM
CC1(O)CCC2CC1OO[C@@]2(C)CSC(c1ccccc1)(c1ccccc1)c1ccccc1 (stereo not given in full),IC50,[1],150 nM
CC(=O)OC1(C)CCC2CC1OO[C@@]2(C)CS(=O)(=O)c1ccccc1 (stereo in doubt; 45d),IC50,[1],220 nM
CCCCS(=O)(=O)C[C@]1(C)OOC2CC1CC(OC(=O)c1ccccc1)C2(C)O (stereo not given in full),IC50,[1],2500 nM
CC1(OCc2ccccc2)CCC2CC1OO[C@]2(C)CS(=O)(=O)c1ccccc1 (stereo not given in full),ED50,Mus musculus [4],1 mg kg-1 5day-1
same,ED90,Mus musculus [4],3.1 mg kg-1 5day-1
same,ED50,Mus musculus [2],4.2 mg kg-1 5day-1
same,ED90,Mus musculus [2],23.5 mg kg-1 5day-1
same,ED50,Mus musculus [3],0.43 mg kg-1 5day-1
same,ED90,Mus musculus [3],1.3 mg kg-1 5day-1
same,Dose,Mus musculus [5],380 mg/kg
same,IC50,[1],9.4 nM
C[C@@]12OC1CC1CC2OO[C@@]1(C)CS(=O)(=O)c1ccccc1 (stereo not given in full),IC50,[1],92 nM
CC1(O)CCC2CC1OO[C@]2(C)CS(=O)(=O)c1ccc(F)cc1 (stereo not given in full),IC50,[1],52 nM
CCCCS(=O)(=O)C[C@@]1(C)OOC2CC1CC(OC(=O)c1ccccc1)C2(C)O (stereo not given in full),IC50,[1],500 nM
CCOC(=O)C(=O)OC1(C)CCC2CC1OO[C@]2(C)CS(=O)(=O)c1ccccc1 (stereo not given in full),IC50,[1],140 nM
CC1(OC(=O)COc2ccccc2)CCC2CC1OO[C@@]2(C)CS(=O)(=O)c1ccccc1 (stereo not given in full),IC50,[1],37 nM
CC1(OCc2ccccc2)CCC2CC1OO[C@@]2(C)CS(=O)(=O)c1ccccc1 (stereo not given in full),ED50,Mus musculus [4],1.3 mg kg-1 5day-1
same,ED90,Mus musculus [4],3.8 mg kg-1 5day-1
same,ED50,Mus musculus [2],10.5 mg kg-1 5day-1
same,ED90,Mus musculus [2],115 mg kg-1 5day-1
same,ED50,Mus musculus [3],0.8 mg kg-1 5day-1
same,ED90,Mus musculus [3],1.7 mg kg-1 5day-1
same,Dose,Mus musculus [5],380 mg/kg
same,IC50,[1],6.5 nM
CO[C@H]1O[C@@H]2O[C@@]3(C)CC[C@H]4[C@H](C)CC[C@@H]([C@H]1C)[C@@]24OO3 [ARTEMETHER],ED50,Mus musculus [2],3.1 mg kg-1 5day-1
same,ED90,Mus musculus [2],5 mg kg-1 5day-1
same,ED50,Mus musculus [3],0.5 mg kg-1 5day-1
same,ED90,Mus musculus [3],1.1 mg kg-1 5day-1
same,No. of mice survived,Mus musculus [6],10
same,No. of mice survived,Mus musculus [7],4
CCO[C@H]1O[C@@H]2O[C@@]3(C)CC[C@H]4[C@H](C)CC[C@@H]([C@H]1C)[C@@]24OO3 [ARTEMOTIL],Dose,Mus musculus [8],360 mg/kg
same,ED50,Mus musculus [3],0.9 mg kg-1 5day-1
same,ED90,Mus musculus [3],1.4 mg kg-1 5day-1
CC1(O)CCC2CC1OO[C@@]2(C)CS(=O)(=O)c1ccccc1 (stereo in doubt; 26b),IC50,[1],95 nM
CC(=O)OC1(C)CCC2CC1OO[C@@]2(C)CS(=O)(=O)c1ccccc1 (stereo in doubt; 45b),IC50,[1],18 nM
CCN(CC)CCCC(C)Nc1ccnc2cc(Cl)ccc12 (stereo not given) [CHLOROQUINE],ED50,Mus musculus [4],2.4 mg kg-1 5day-1
same,ED90,Mus musculus [4],56 mg kg-1 5day-1
same,ED50,Mus musculus [2],1.9 mg kg-1 5day-1
same,ED90,Mus musculus [2],2.3 mg kg-1 5day-1
same,ED50,Mus musculus [3],1 mg kg-1 5day-1
same,ED90,Mus musculus [3],1.2 mg kg-1 5day-1
CC(=O)CC(=O)OC1(C)CCC2CC1OO[C@@]2(C)CS(=O)(=O)c1ccccc1 (stereo not given in full),IC50,[1],46 nM
C=C1CCC2CC1OO[C@@]2(C)CS(=O)(=O)c1ccccc1 (stereo not given in full),IC50,[1],< 3220 nM
CC1(O)CCC2CC1OO[C@@]2(C)CS(=O)(=O)c1ccccc1 (stereo in doubt; 23a) [listing 1 of 2 here],ED50,Mus musculus [3],>30 mg kg-1 5day-1
same,ED90,Mus musculus [3],>30 mg kg-1 5day-1
same,IC50,[1],55 nM
COc1ccc(COC2(C)CCC3CC2OO[C@@]3(C)CS(=O)(=O)c2ccccc2)cc1 (stereo not given in full),ED50,Mus musculus [4],4.8 mg kg-1 5day-1
same,ED90,Mus musculus [4],8.3 mg kg-1 5day-1
same,ED50,Mus musculus [3],1.3 mg kg-1 5day-1
same,ED90,Mus musculus [3],2.3 mg kg-1 5day-1
same,IC50,[1],14 nM
CC1CCC2CC1OO[C@]2(C)CS(=O)(=O)c1ccccc1 (stereo not given in full),IC50,[1],24 nM
CC(=O)CC(=O)OC1(C)CCC2CC1OO[C@]2(C)CS(=O)(=O)c1ccccc1 (stereo not given in full),IC50,[1],73 nM
C[C@@H]1CC[C@H]2[C@@H](C)C(=O)O[C@@H]3O[C@@]4(C)CC[C@@H]1[C@]32OO4 [ARTEMISININ],ED50,Mus musculus [4],5.8 mg kg-1 5day-1
same,ED90,Mus musculus [4],10 mg kg-1 5day-1
same,IC50,[9],8.7 nM
same,ED50,Mus musculus [2],5 mg kg-1 5day-1
same,ED90,Mus musculus [2],14 mg kg-1 5day-1
same,IC50,[10],8.9 nM
same,ED50,Mus musculus [3],0.95 mg kg-1 5day-1
same,ED90,Mus musculus [3],2.5 mg kg-1 5day-1
CC1(O)CCC2CC1OO[C@]2(C)CS(=O)(=O)c1ccccc1 (stereo in doubt; 23b),IC50,[1],89 nM
CC(C)=CCOC1(C)CCC2CC1OO[C@@]2(C)CS(=O)(=O)c1ccccc1 (stereo not given in full),IC50,[1],35 nM
CCOC(=O)C(=O)OC1(C)CCC2CC1OO[C@@]2(C)CS(=O)(=O)c1ccccc1 (stereo not given in full),IC50,[1],170 nM
CC(=O)OC1(C)CCC2CC1OO[C@]2(C)C[S+]([O-])c1ccccc1 (stereo not given in full),IC50,[1],40 nM and 14 nM
CC1(O)CCC2CC1OO[C@@]2(C)CS(=O)(=O)c1ccccc1 (stereo in doubt; 23a) [listing 2 of 2 here],NA,Mus musculus [11],Inactive at 30 mg/kg/day
C[C@@H]1[C@H](OCc2ccc(C(=O)O)cc2)O[C@@H]2O[C@@]3(C)CC[C@@H]4[C@@H](C)CC[C@@H]1[C@]24OO3 [ARTELINIC ACID],ED50,Mus musculus [3],6.6 mg kg-1 5day-1
same,ED90,Mus musculus [3],14 mg kg-1 5day-1
CC(=O)OC1(C)CCC2CC1OO[C@@]2(C)C[S+]([O-])c1ccccc1 (stereo not given in full),IC50,[1],62 nM and 54 nM
CC(=O)OC1(C)CCC2CC1OO[C@]2(C)CS(=O)(=O)c1ccccc1 (stereo in doubt; 45a),IC50,[1],20 nM
CC1(O)CCC2CC1OO[C@]2(C)C[S+]([O-])c1ccccc1 (stereo not given in full),IC50,[1],820 nM
CC1(O)CCC2CC1OO[C@]2(C)CS(=O)(=O)c1ccccc1 (stereo in doubt; 26a),IC50,[1],120 nM
CC1(OC/C=C/c2ccccc2)CCC2CC1OO[C@@]2(C)CS(=O)(=O)c1ccccc1 (stereo not given in full),IC50,[1],32 nM
COC(=O)CS(=O)(=O)C[C@@]1(C)OOC2CC1CCC2(C)O (stereo not given in full),IC50,[1],> 2500 nM
CC(=O)OC1(C)CCC2CC1OO[C@]2(C)CS(=O)(=O)c1ccccc1 (stereo in doubt; 39b),IC50,[1],17 nM
CC1(O)CCC2CC1OO[C@]2(C)CSC(c1ccccc1)(c1ccccc1)c1ccccc1 (stereo not given in full),IC50,[1],72 nM
CC1(O)C2CC(C[C@H]1O)[C@@](C)(CS(=O)(=O)c1ccccc1)OO2 (stereo not given in full),IC50,[1],> 2500 nM
CC1(O)C2CC(C[C@H]1OC(=O)c1ccccc1)[C@@](C)(CS(=O)(=O)c1ccccc1)OO2 (stereo not given in full),IC50,[1],815 nM
CC(=O)OC1(C)CCC2CC1OO[C@@]2(C)CS(=O)(=O)c1ccccc1 (stereo in doubt; 39a),ED50,Mus musculus [4],12.5 mg kg-1 5day-1
same,ED90,Mus musculus [4],28 mg kg-1 5day-1
same,ED50,Mus musculus [3],3.7 mg kg-1 5day-1
same,ED90,Mus musculus [3],7.3 mg kg-1 5day-1
same,IC50,[1],17 nM
